Consider 11 compounds from ChEMBL document CHEMBL1799981, “Synthesis and evaluation of nitric oxide-releasing derivatives of 3-n-butylphthalide as anti-platelet agents” (Bioorg Med Chem Lett, 2011).

One may read the IC50 as the concentration that inhibits the measured activity by half. As a reminder, the inhibition is the relative decrease from the control value, in per cent.

Data set [1] can be described thus: Induction of NO release from the compound in phosphate buffer at pH 7.4 at 0.1 mM incubated for 15 to 300 mins measured every 15 mins for 120 mins and every 30 mins for remaining time by Griess assay. It is filed as physicochemical. The note with it: pH 7.4, 100 µM. The essentials: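 Compound at 0.1 mM in PBS pH 7.4 containing 2% DMSO and 5.0 mM L-cysteine, incubated at 37 °C for 15–300 min. Sampled every 15 min up to 120 min, then every 30 min. Samples (2 mL) mixed with Griess reagent, 37 °C 10 min, absorbance at 540 nm. NO quantified against nitrite standards; means per time point.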

Data set [2] can be described thus: Aqueous solubility of the compound. Type of data set: physicochemical. As to conditions: buffer.
A short description of data set [3]: Antiplatelet activity in rabbit platelet rich plasma assessed as inhibition of ADP-induced aggregation treated for 5 mins before ADP challenge by turbidimetry. It is filed as functional. As to conditions: Oryctolagus cuniculus. The essentials: (§1)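 Rabbit PRP (low-speed spin 500 rpm 10 min; PPP from 3000 rpm 10 min as reference) pre-treated in duplicate with vehicle, reference drug or compound for 5 min, then ADP 10 µM final at 37 °C for 5 min. Aggregation followed by optical density (Born turbidimetry). % inhibition versus vehicle-treated ADP-exposed controls; IC50 by nonlinear regression, top concentration 1.0 mM. Mean ± S.D., n = 4.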

A short description of data set [4]: Antiplatelet activity in rabbit platelet rich plasma assessed as inhibition of ADP-induced aggregation at 1 mM treated for 5 mins before ADP challenge by turbidimetry. It is filed as functional. The note with it: Oryctolagus cuniculus. The essentials: as §1
Data set [5] is described as follows: Antiplatelet activity in rabbit platelet rich plasma assessed as inhibition of ADP-induced aggregation at 1 mM treated for 5 mins before ADP challenge by turbidimetry in presence of endogenous NO scavenger hemoglobin. Type of data set: functional. The note with it: Oryctolagus cuniculus. The essentials: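 Rabbit PRP exposed to compound at 1.0 mM for 5 min at 37 °C together with hemoglobin 20 µM (NO scavenger), then challenged with ADP 10 µM. Aggregation monitored turbidimetrically. Inhibition relative to vehicle-treated ADP-exposed controls. Mean ± SD from several independent experiments; Student's t test.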

In turn, `CCCCC(OC(=O)CN1CCOCC1)c1ccccc1C(=O)Oc1ccc(/C=C/C(=O)NCCO[N+](=O)[O-])cc1.Cl` (centres undefined) displayed an Activity in data set [1] of 0.043 µg/mL.

For `CCCCC(OC(=O)CN(CC)CC)c1ccccc1C(=O)Oc1ccc(/C=C/C(=O)NCCO[N+](=O)[O-])cc1OC.Cl` (centres undefined), the solubility entry in data set [2] is reported as “soluble”. Further, the IC50 in data set [3] came out at 54.4 µM. Further, the figures for the inhibition at 1000 µM in data set [4] and in data set [5] were 83% and 54.4%, respectively. In data set [1], this compound returned an Activity of 0.057 µg/mL.

Consider `CCCCC(OC(=O)CN1CCCCC1)c1ccccc1C(=O)Oc1ccc(/C=C/C(=O)NCCO[N+](=O)[O-])cc1OC.Cl` (centres undefined), for which the IC50 in data set [3] came to 39.4 µM. The inhibition at 1000 µM in data set [4] came to 83%. In data set [1], this compound yielded an Activity of 0.06 µg/mL.

Turning to `CCCCC(OC(=O)CN1CCCCC1)c1ccccc1C(=O)Oc1ccc(/C=C/C(=O)NCCO[N+](=O)[O-])cc1.Cl` (centres undefined), the solubility result in data set [2] is “soluble”. Moreover, the inhibition at 1000 µM in data set [4] worked out at 82.4%.

As for `CCCCC(OC(=O)CN(CC)CC)c1ccccc1C(=O)Oc1ccc(/C=C/C(=O)NCCCO[N+](=O)[O-])cc1.Cl` (centres undefined), the solubility result in data set [2] is “soluble”. For the same compound, the inhibition at 1000 µM in data set [4] came to 82.1%.

As to `CCCCC(OC(=O)CN(CC)CC)c1ccccc1C(=O)O` (centres undefined), the inhibition at 1000 µM in data set [4] was 67.2%.

As for `COc1cc(/C=C/C(=O)NCCO[N+](=O)[O-])ccc1O`, in data set [4], the inhibition at 1000 µM worked out at 51.3%.

The compound `CCCCC(OC(C)=O)c1ccccc1C(=O)Oc1ccc(/C=C/C(=O)NCC(C)O[N+](=O)[O-])cc1OC` (centres undefined) returned an Activity in data set [1] of 0.027 µg/mL.

Turning to `CCCCC(OC(C)=O)c1ccccc1C(=O)Oc1ccc(/C=C/C(=O)NCCO[N+](=O)[O-])cc1` (centres undefined), the Activity in data set [1] worked out at 0.022 µg/mL.

`CCCCC1OC(=O)c2ccccc21` (racemic) [RAC-3-N-BUTYLPHTHALIDE]: in data set [4], the inhibition at 1000 µM came to 67.8%.

As for `CC(=O)Oc1ccccc1C(=O)O` [ASPIRIN], the inhibition at 1000 µM in data set [4] was 68.5%.
